# Data: ChEMBL document CHEMBL1123024, “5,6-Diaryl-2,3-dihydroimidazo[2,1-b]thiazoles: a new class of immunoregulatory antiinflammatory agents” (1985)
# How the values were obtained:
# Type in all cases: functional
# Rattus norvegicus [1] = test: Percent change in immune R16 inflammatory lesions in rat adjuvant-induced arthritis at 50 mg/kg
# Procedure, shortened: (§1)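 Male Wistar rats received 0.75 mg M. butyricum in paraffin oil intradermally into the left hindpaw. Compounds were given daily po in 0.5% tragacanth from the injection day for 17 days, skipping days 4, 5, 11 and 12. Leg volumes were read by mercury displacement: left leg on day 3, both legs on day 16. Eight treated rats vs 16 vehicle controls; Student's t test. ED25 is the dose giving a 25% volume decrease, from at least three doses, with 95% limits by Fieller's theorem.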
# Rattus norvegicus [2] = test: Percent change in nonimmune L3 inflammatory lesions in rat adjuvant-induced arthritis at 50 mg/kg; procedure, shortened: as §1
# Rattus norvegicus [3] = test: Percent change in nonimmune L16 inflammatory lesions in rat adjuvant-induced arthritis at 50 mg/kg; procedure, shortened: as §1
# Mus musculus [4] = species on record: Mus musculus; test: Immunoregulatory activity against mouse contact sensitivity was evaluated as percent change
# Procedure, shortened: (§2)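 Male C57B1/6 mice were sensitized with 0.1 mL of 5% oxazolone in absolute ethanol on the clipped abdomen. At 45 h the left hind leg was challenged with 5% oxazolone. Compound was given po in 0.5% tragacanth. Edema was read plethysmographically 24 h later as left minus right leg volume. Six mice vs eight controls; Student's t test.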
# Rattus norvegicus [5] = test: The compound was tested for percent change in nonimmune L3 inflammatory lesions in rat adjuvant-induced arthritis at 50 mg/kg; procedure, shortened: as §1
# Rattus norvegicus [6] = test: The compound was tested for percent change in immune R16 inflammatory lesions in rat adjuvant-induced arthritis at 50 mg/kg; procedure, shortened: as §1
# Mus musculus [7] = species on record: Mus musculus; test: Immunoregulatory activity against oxazolone induced mouse contact sensitivity was evaluated as percent change; procedure, shortened: as §2
# Rattus norvegicus [8] = test: The compound was tested for percent change in nonimmune L16 inflammatory lesions in rat adjuvant-induced arthritis at 50 mg/kg; procedure, shortened: as §1
# Rattus norvegicus [9] = test: Compound was tested by carrageenan -induced paw edema for percent change in paw volume of control sham operated rats at 100 mg/kg.
# Procedure, shortened: (§3)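 Normal, adrenalectomized or sham-operated Lewis rats were dosed po in 0.5% tragacanth, hydrated. 1 h later paw volume was read, then […] of 1% carrageenan in 0.9% saline was injected into the right hindpaw plantar surface. Volume was re-read at 3 h. Percent change, treated vs control; Student's t test.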
# Rattus norvegicus [10] = test: Compound was tested by carrageenan -induced paw edema for percent change in paw volume of control sham operated rats at 50 mg/kg; the % change was Not statistically significant; procedure, shortened: as §3
# Mus musculus [11] = species on record: Mus musculus; test: Immunoregulatory activity against oxazolone induced mouse contact sensitivity was evaluated as percent change; the % change in Not statistically Significant; procedure, shortened: as §2
# Rattus norvegicus [12] = test: The compound was tested for percent change in nonimmune L3 inflammatory lesions in rat adjuvant-induced arthritis at 50 mg/kg; the %change is Not statistically significant; procedure, shortened: as §1
# Rattus norvegicus [13] = test: Compound was tested by carrageenan-induced paw edema for percent change in paw volume of control sham operated rats at 50 mg/kg; the %change is Not statistically significant; procedure, shortened: as §3
# Rattus norvegicus [14] = test: Compound was tested by carrageenan -induced paw edema for percent change in paw volume of control sham operated rats at 50 mg/kg.; procedure, shortened: as §3
SMILES,Change (Rattus norvegicus [1]) [%],Change (Rattus norvegicus [2]) [%],Change (Rattus norvegicus [3]) [%],Change (Mus musculus [4]) [%],also measured
Clc1ccc(-c2nc3n(c2-c2ccc(Cl)cc2)CCS3)cc1,-38,-18,-35,43,
FC(F)(F)COc1ccc(-c2nc3n(c2-c2ccc(OCC(F)(F)F)cc2)CCS3)cc1,-3,-13,-20,26,
CC(C)(C)C(=O)Nc1ccc(-c2nc3n(c2-c2ccc(NC(=O)C(C)(C)C)cc2)CCS3)cc1,-1,-4,-3,15,
CCSc1nc(-c2ccc(OC)cc2)c(-c2ccc(OC)cc2)n1CC,-8,-6,-9,65,
Oc1ccc(-c2nc3n(c2-c2ccc(O)cc2)CCS3)cc1,9,-9,-7,122,
COc1ccc(-c2nc3n(c2-c2ccccc2)CCS3)cc1OC,-6,8,-1,82,
COc1ccc(-c2nc(SC)n(C)c2-c2ccc(OC)cc2)cc1,-35,-24,-31,150,
CCOc1ccc(-c2nc3n(c2-c2ccc(OCC)cc2)CCS3)cc1,-32,-22,-34,150,
CSc1ccc(-c2c(-c3ccc(F)cc3)nc3n2CCS3)cc1,-30,-16,-30,122,
Brc1ccc(-c2nc3n(c2-c2ccc(Br)cc2)CCS3)cc1,-46,-25,-42,71,
c1cc2c(cc1-c1nc3n(c1-c1ccc4c(c1)OCO4)CCS3)OCO2,-27,-18,-23,16,
COc1ccc(-c2c(-c3ccc(F)cc3)nc3n2CC[S+]3[O-])cc1 (stereo unspecified),,,,,Change (Rattus norvegicus [5]): -35%; Change (Rattus norvegicus [6]): -39%; Change (Mus musculus [7]): 65%; Change (Rattus norvegicus [8]): -39%
COc1ccc(-c2nc3n(c2-c2ccc(OC)c(F)c2)CCS3)cc1F,-3,1,0,88,
COc1ccc(-c2c(-c3ccccc3)nc3n2CCS3)cc1,-6,-15,-11,112,
CSc1ccc(-c2nc3n(c2-c2ccc(F)cc2)CCS3)cc1,6,-14,0,44,
FC(F)(F)c1ccc(-c2nc3n(c2-c2ccc(C(F)(F)F)cc2)CCS3)cc1,1,0,12,89,Change (Rattus norvegicus [9]): 4%
Nc1ccc(-c2nc3n(c2-c2ccc(N)cc2)CCS3)cc1,0,-15,-10,36,
COc1ccc(-c2c(-c3ccccc3)nc3n2CCS3)cc1OC,11,5,1,69,
C[S+]([O-])c1ccc(-c2nc3n(c2-c2ccc([S+](C)[O-])cc2)CC[S+]3[O-])cc1 (stereo unspecified),,,,,Change (Rattus norvegicus [5]): -27%; Change (Rattus norvegicus [10]): 10%; Change (Mus musculus [11]): 38%; Change (Rattus norvegicus [6]): -47%; Change (Rattus norvegicus [8]): -44%
CCSc1nc(-c2ccc(OC)cc2)c(-c2ccc(OC)cc2)[nH]1,-37,-31,-42,119,
COc1ccc(-c2nc3n(c2-c2ccc(F)cc2)CCS3)cc1,6,11,-4,103,
COc1ccccc1-c1nc2n(c1-c1ccccc1OC)CCS2,-7,0,-5,95,
C[S+]([O-])c1ccc(-c2nc3n(c2-c2ccc([S+](C)[O-])cc2)CCS3)cc1 (stereo unspecified),-19,-25,-27,117,
COc1ccc(-c2nc3n(c2-c2ccc(OC)cc2)C(=O)CS3)cc1,0,-4,4,25,

SMILES,Change (Rattus norvegicus [1]) [%],Change (Rattus norvegicus [2]) [%],Change (Rattus norvegicus [3]) [%],Change (Mus musculus [4]) [%],also measured
CCCCOc1ccc(-c2nc3n(c2-c2ccc(OCCCC)cc2)CCS3)cc1,2,5,2,130,
O=S1(=O)CCn2c1nc(-c1ccc(F)cc1)c2-c1ccc(F)cc1,,,,,Change (Rattus norvegicus [12]): -6%; Change (Rattus norvegicus [6]): -34%; Change (Mus musculus [7]): 20%; Change (Rattus norvegicus [13]): 3%; Change (Rattus norvegicus [8]): -17%
COc1ccc(-c2nc3n(c2-c2ccc(OC)c(OC)c2)CCS3)cc1OC,5,0,-2,48,
COc1ccc(-c2nc(SC)[nH]c2-c2ccc(OC)cc2)cc1,-38,-29,-45,52,
COc1ccc(-c2nc3n(c2-c2ccc(OC)cc2)CCCS3)cc1,-20,-2,-4,30,
Cl.Fc1ccc(-c2nc3n(c2-c2ccc(F)cc2)CCS3)cc1,-49,-39,-36,79,Change (Rattus norvegicus [9]): 6%; Change (Rattus norvegicus [14]): -9%
Fc1cccc(-c2nc3n(c2-c2cccc(F)c2)CCS3)c1,3,-1,-1,22,
c1ccc(-c2nc3n(c2-c2ccccc2)CCS3)cc1,-4,-12,-4,,Change (Rattus norvegicus [9]): -7%; Change (Rattus norvegicus [14]): -9%
COc1ccc(-c2cn3c(n2)SCC3)cc1,-16,-3,-10,132,
COc1ccc(-c2nc3n(c2-c2ccc(OC)c(C)c2)CCS3)cc1C,-19,-16,-20,30,
CC(=O)Oc1ccc(-c2nc3n(c2-c2ccc(OC(C)=O)cc2)CCS3)cc1,-17,-16,-12,101,
Cc1ccc(-c2nc3n(c2-c2ccc(C)cc2)CCS3)cc1,-7,-6,0,86,
COc1ccc(-c2nc3n(c2-c2ccccc2)CCS3)cc1,1,-5,-10,26,
CCN(C(C)=O)c1ccc(-c2nc3n(c2-c2ccc(N(CC)C(C)=O)cc2)CCS3)cc1,-10,-4,-1,43,
COc1cc(-c2nc3n(c2-c2cc(OC)c(OC)c(OC)c2)CCS3)cc(OC)c1OC,-19,-2,0,75,
Cc1cccc(-c2nc3n(c2-c2cccc(C)c2)CCS3)c1,-5,-14,-13,38,
c1ccc2c(c1)nc1n2CCS1,7,-18,-2,51,
CSc1ccc(-c2nc3n(c2-c2ccc(SC)cc2)CCS3)cc1,-38,-25,-36,73,Change (Rattus norvegicus [14]): -33%
CC(=O)Nc1ccc(-c2nc3n(c2-c2ccc(NC(C)=O)cc2)CCS3)cc1,,3,-1,78,Change (Rattus norvegicus [6]): 12%
C=CCOc1ccc(-c2nc3n(c2-c2ccc(OCC=C)cc2)CCS3)cc1,-21,-2,-2,71,
COc1cccc(-c2nc3n(c2-c2cccc(OC)c2)CCS3)c1,-16,0,-4,166,Change (Rattus norvegicus [9]): -3%
Fc1ccc(-c2nc3n(c2-c2ccc(F)cc2)CCS3)cc1,-49,-39,-36,79,
CCN(C)c1ccc(-c2nc3n(c2-c2ccc(N(C)CC)cc2)CCS3)cc1,-36,-31,-41,69,
